Reference: ChEMBL document CHEMBL1800056, “Discovery of 2-(6-{[(6-fluoroquinolin-2-yl)methyl]amino}bicyclo[3.1.0]hex-3-yl)-N-hydroxypyrimidine-5-carboxamide (CHR-3996), a class I selective orally active histone deacetylase inhibitor” (J Med Chem, 2010)
In brackets after ≈: the same amount, converted by molar mass. Activity calls are given as the source filed them. The calls are words filed in the database; no cut-off is given here.

Columns and labels:
COR-L23 = test: Ratio of GI50 for SAHA to compound for human COR-L23 cells after 72 hrs by WST-1 assay; assay type: functional
How it was run: (§1)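 Cells seeded at (1-5) × 10³/well in serum-containing medium and grown 24 h at 37 °C, 5% CO₂. They were then exposed for 72 h to HDAC inhibitor (0.6-10000 nM), with SAHA run alongside in the same panel. WST-1 was added for the final 4 h and read at 450 nm (650 nm reference). GI50 taken as 50% inhibition of the vehicle response, n = 6.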

A2780 = test: Ratio of GI50 for SAHA to compound for human A2780 cells after 72 hrs by WST-1 assay; assay type: functional; how it was run: as §1
[1] = Clearance in rat at 1 mg/kg, iv; assay type: ADME, organism-based; set-up: dose 1 mg/kg, route intravenous; conditions: in vivo
How it was run: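 Rat single dose, iv 1 mg/kg or po 10 mg/kg, both in 1% DMSO-HPβC (11.25% w/v). AUC0-t in ng h/mL, clearance in (mL/min)/kg, t1/2 in h, F in %.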

HCT-116 = test: Antitumor activity against human HCT116 cells xenografted in BALB/c mouse assessed as suppression of tumor growth at 50 mg/kg, po administered QD for 14 days; assay type: functional, organism-based; set-up: dose 50 mg/kg
How it was run: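 HCT116 xenografts in female nude BALB/c mice, run at EpiStem. Oral daily dosing for 14 days in 5% DMSO-saline at 50 or 75 mg/kg. Tumor volume measured relative to start; drug concentrations in tumor and plasma measured.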

[2] = Half life in dog at 10 mg/kg, po; assay type: ADME, organism-based, Canis lupus familiaris; set-up: dose 10 mg/kg, route oral; conditions: in vivo
How it was run: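 Dog single dose: iv 1 mg/kg in 5% DMSO-HPβC (11.25% w/v); po 10 mg/kg in 5% DMSO-saline. AUC0-t in ng h/mL, clearance in (mL/min)/kg, t1/2 in h, F in %.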

[3] = Aqueous solubility of the compound in PBS at pH 5.5; assay type: physicochemical
MIA PaCa-2 = test: Ratio of GI50 for SAHA to compound for human MIAPaCa2 cells after 72 hrs by WST-1 assay; assay type: functional; how it was run: as §1

## O=C(NO)c1cnc(N2C[C@@H]3[C@H](C2)[C@H]3NCc2ccc3cc(F)ccc3n2)nc1 [NANATINOSTAT]
COR-L23
  RatioGI50: 10.5
A2780
  RatioGI50: 15
[1]
  clearance: 134 mL/min/kg
HCT-116
  Activity: Active
[2]
  half-life: 54 min
[3]
  solubility: 3 µg/mL (≈ 7.61 µM)
MIA PaCa-2
  RatioGI50: 12.5
